LC99 and Ratio data for 14 molecules are collected here from ChEMBL document CHEMBL1133734, “Synthesis and evaluation of nitroheterocyclic phosphoramidates as hypoxia-selective alkylating agents” (2000).

One assay relates to B16. As to the kind of experiment: Tested in vitro for cytotoxicity against B16 murine melanoma cells. Type of assay: functional, Mus musculus. The essentials:
(§1)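 Clonogenic assay. Cells were suspended in unsupplemented medium at 2-30 000 cells/mL and exposed 2 h at 37 °C, 5% CO2 to 1-400 µM drug (final), with the top dose chosen to give >99% kill. Drug stocks were made in medium or ethanol. After washing, cells were plated at 2-3 dilutions. Colonies of ≥50 cells were stained with crystal violet at 8 days (B16) or 14 days (MCF-7). LC99 was taken by linear regression of log surviving fraction vs concentration.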

Assay [1] concerns HT-29. The assay is described as follows: Tested in vitro for cytotoxicity against HT-29 human colon carcinoma cells under aerobic condition. It counts as functional. The essentials: (§2)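 HT-29 colon cells were grown in α-MEM with 10% FBS and given a 4-h drug exposure under aerobic or hypoxic conditions in a clonogenic assay run in duplicate. The top dose was chosen to give >99% kill. LC99 (1% colony survival versus untreated controls) was taken by linear regression of log surviving fraction vs drug concentration.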

Assay [2] deals with HT-29. As to the kind of experiment: Tested in vitro for cytotoxicity against HT-29 human colon carcinoma cells under hypoxic condition. It counts as functional. The essentials: as §2
Another assay concerns MCF7-CP. The assay is described as follows: Tested in vitro for cytotoxicity against MCF-7/CP 4-hydroperoxycyclophosphamide-resistant human breast cancer cells. It counts as functional. The essentials:
as §1

The next assay has as its system MCF7. The assay is described as follows: Tested in vitro for cytotoxicity against MCF-7/WT wild-type human breast cancer cells. Type of assay: functional. The essentials:
as §1

Assay [3] can be described thus: Ratio of lethal conc. under aerobic to hypoxic condition in HT-29 cells. It counts as functional. The procedure, abridged:
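HT-29 hypoxic selectivity. Aerobic and hypoxic LC99 values (concentration cutting clonogenic survival by 2 log units) come from the log-linear portion of each survival curve after 4-h drug treatment, assayed in duplicate. The ratio is aerobic LC99 over hypoxic LC99.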

Each structure is given as a SMILES string. Where only a bound is given, the exact number is not on record here.

On to `NC(=O)c1cc(COP(N)(=O)N(CCBr)CCBr)sc1[N+](=O)[O-]` (stereo not drawn), for which the LC99 with B16 was found to be 1.4 µM; with HT-29 [1], 0.73 µM; in the assay on HT-29 [2], 0.33 µM; in the assay on MCF7-CP, 1.5 µM; in the assay with MCF7, 1.6 µM. Moreover, in assay [3], the Ratio was found to be 2.2.

As to `N#Cc1cc(COP(N)(=O)N(CCBr)CCBr)sc1[N+](=O)[O-]` (stereo not drawn), the LC99 came to 0.45 µM in the assay on B16; 0.62 µM with HT-29 [1]; 0.22 µM in the assay on HT-29 [2]; 0.24 µM in the assay with MCF7-CP; 0.11 µM in the assay with MCF7. The Ratio in assay [3] was 2.8.

With `O=[N+]([O-])c1ccc(COP(=O)(N(CCCl)CCCl)N(CCCl)CCCl)s1`, the LC99 in the assay on B16 is 5.1 µM; with HT-29 [1], 10.8 µM; in the assay on HT-29 [2], 6.2 µM; in the assay on MCF7-CP it was 6.5 µM; with MCF7, 7.9 µM. For the same molecule, the Ratio in assay [3] is 1.7.

In the case of `Cn1c(COP(=O)(N(CCBr)CCBr)N(CCBr)CCBr)ccc1[N+](=O)[O-]`, the results for the LC99 with B16, with MCF7-CP and with MCF7 were 14 µM, 51 µM and 57 µM, respectively.

As to `Cn1c(COP(=O)(N(CCCl)CCCl)N(CCCl)CCCl)ccc1[N+](=O)[O-]`, the LC99 in the assay on B16 turned out to be 70 µM; in the assay on MCF7-CP, 245 µM; in the assay on MCF7 it was 205 µM.

With `O=P(OCc1cccs1)(N(CCCl)CCCl)N(CCCl)CCCl`, the values for the LC99 in the assay with B16, in the assay on MCF7-CP and with MCF7 were 120 µM, 205 µM and 211 µM, respectively.

Take `O=P(OCc1ccco1)(N(CCCl)CCCl)N(CCCl)CCCl`: the LC99 was 53 µM with B16, 230 µM with MCF7-CP and 300 µM with MCF7.

For the molecule `CN(C)c1cc(COP(N)(=O)N(CCBr)CCBr)sc1[N+](=O)[O-]` (stereo not drawn), the LC99 with B16 stood at 52 µM; with HT-29 [1], 180 µM; in the assay on HT-29 [2], 8.9 µM; in the assay with MCF7-CP, 110 µM; with MCF7, 88 µM. Also, in assay [3], the Ratio stood at 20.

Turning to `O=[N+]([O-])c1ccc(COP(=O)(N(CCBr)CCBr)N(CCBr)CCBr)o1`, the results for the LC99 in the assay on B16, in the assay on MCF7-CP and with MCF7 were 1.7 µM, 2.3 µM and 1.9 µM, respectively.

Consider `Cn1c([N+](=O)[O-])cnc1COP(=O)(N(CCCl)CCCl)N(CCCl)CCCl`, for which the LC99 was 150 µM in the assay with B16; greater than 600 µM with HT-29 [1]; 28 µM in the assay with HT-29 [2]; greater than 600 µM in the assay on MCF7-CP; greater than 600 µM with MCF7. The Ratio in assay [3] was greater than 20.

As for `O=[N+]([O-])c1ccc(COP(=O)(N(CCBr)CCBr)N(CCBr)CCBr)s1`, the results for the LC99 in the assay on B16, in the assay with MCF7-CP and in the assay with MCF7 were 1.1 µM, 1.9 µM and 2.4 µM, respectively.

With `NP(=O)(OCc1cc(Br)c([N+](=O)[O-])s1)N(CCBr)CCBr` (stereo not drawn), the LC99 in the assay with B16 was 0.44 µM; in the assay on HT-29 [1], 0.91 µM; with HT-29 [2] it was 0.25 µM; in the assay on MCF7-CP, 1.3 µM; in the assay with MCF7 it was 0.62 µM. The Ratio in assay [3] came to 3.6.

In the case of `O=[N+]([O-])c1ccc(COP(=O)(N(CCCl)CCCl)N(CCCl)CCCl)o1`, the LC99 in the assay with B16 turned out to be 9.3 µM; with HT-29 [1], 12 µM; in the assay with HT-29 [2], 3.4 µM; with MCF7-CP it was 22 µM; in the assay on MCF7, 20 µM. Also, the Ratio in assay [3] turned out to be 3.5.

As to `O=P1(N(CCCl)CCCl)NC(OO)CCO1` (stereo not drawn) [PERFOSFAMIDE], the figures for the LC99 with B16, with MCF7-CP and in the assay on MCF7 were 11 µM, 145 µM and 14 µM, respectively.
